Laboratory results reported in ChEMBL document CHEMBL4513216, “Probing the Open Global Health Chemical Diversity Library for Multistage-Active Starting Points for Next-Generation Antimalarials” (ACS Infect Dis, 2020).

assay: Toxicity liver stage against HepG2, at 10uM; assay type: cell-based; design: test concentration 10 uM, cell line HepG2-A16-CD81EGFP; settings: human, HepG2-A16-CD81EGFP cells; read-out: INHIBITION
Outline: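 Uninfected HepG2-A16-CD81EGFP cells, 3 × 10^3 per well, 1536-well, plated on prespotted compound at 10 μM final, parasite-free screening media added to match infected plates; puromycin 10 μM positive, DMSO 0.5% negative; run in parallel with 48 h PbLuc assay at 37 °C, 5% CO2; viability by CellTiter-Glo luminescence, normalized to controls.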

Row | Structure (SMILES) | cytotoxicity at 10 µM [%]
1 | CCOCc1nc(N2CCCC2)sc1C(=O)NCCC(=O)OCC | -3.66
2 | CCN1CCN(C(=O)CCn2cccc2)CC1 | 7.66
3 | O=C1CCNc2ncc(-c3cccc(Cl)c3)cc2CN1C1CC1 | 8.55
4 | COc1cc2nc(C)n(CC(=O)NCCN(C)C)c(=O)c2cc1OC | -7.18
5 | O=C(Cc1csc(-c2ccccc2F)n1)NCc1ccc(C(=O)O)cc1 | -3.85
6 | CC(C)C(=O)N1CCN(c2cc(N(C)C)cnn2)CC1 | -6.45
7 | CO[C@H]1CCN(C(=O)c2cc(C)on2)C[C@@H]1Cc1ccccc1 | 4.06
8 | Cc1nnc(C[C@@H]2COC[C@H]3CN(C(=O)c4ccco4)C[C@@H]23)o1 | -8.75
9 | CCC(C)N1CCc2nc(N3CCCC3)nc(NC(C)C)c2C1 (stereo not drawn) | 8.53
10 | O=C(NC1CC1)[C@H]1C[C@H]2OCC[C@H]2N(Cc2ccco2)C1 | 8.88
11 | O=c1[nH]c2nc(N3CCCC3)ncc2c(=O)n1-c1cccc(F)c1 | 8.24
12 | O=C1CC(c2ccc(O)cc2)c2c(n3ccsc3nc2=O)N1 (stereo not drawn) | -3.12
13 | CC(C)c1noc(-c2ccc(-n3cnc(C(=O)O)c3)nc2)n1 | -2.06
14 | COc1ccc(-c2nnsc2C(=O)N2CCN(C(C)=O)CC2)cc1 | -0.145
15 | CNC(=O)[C@@]12CCC3(CCN(C(C)=O)CC3)[C@@H]1CN(S(C)(=O)=O)C2 | -3.61
16 | O=C1NC(c2ccccc2)=N[C@@]12CC[C@@H]1CN(CC3CCOCC3)C[C@@H]12 | 4.01
17 | CCCN1CCN(C(=O)c2ccn(COc3ccc(F)cc3)n2)CC1 | 8.88
18 | CC(C)C(=O)N1CCN(c2ncnc3cc4c(cc23)OCCO4)CC1 | 2.41
19 | c1ccc2c(N3CCCCC3)cnnc2c1 | -5.34
20 | Cc1cc(N2CCOC(c3ccccn3)C2)nc(N)n1 (stereo not drawn) | 4.4
21 | CN(C)Cc1cccc(-c2cccnc2C(=O)NCc2ccco2)c1 | 4.16
22 | Cc1nccc(C2CN(Cc3ccc(-c4ccccc4C(=O)O)o3)C2)n1 | 4.28

Row | Structure (SMILES) | cytotoxicity at 10 µM [%]
23 | CCOCCCNS(=O)(=O)c1ccc2c(c1)NC(=O)C(C)O2 (stereo not drawn) | -3.57
24 | O=C(O)c1ccccc1-c1ccc(Cn2c(=O)cc[nH]c2=O)cc1 | 5.64
25 | NCC(=O)N1CCCC(O)(CN2CCN(c3ccccc3)CC2)CC1 (stereo not drawn) | -7.58
26 | Cc1cc(N2CCC(Cc3cnccn3)C2)ncn1 (stereo not drawn) | -3.24
27 | Cc1ccc(CN2CCc3nc(C(C)C)nc(O)c3CC2)s1 | 0.913
28 | CS(=O)(=O)c1cn[nH]c1C1CCCN(C(=O)Cn2cccn2)C1 (stereo not drawn) | -11.7
29 | CNc1cc(C2CCCN2S(=O)(=O)c2cccc(F)c2)ccn1 (stereo not drawn) | -22.7
30 | Cc1noc(C)c1-c1nc(N(C)CCN(C)C)ncc1-c1cnccn1 | -12.4
31 | Cc1cnc(-c2nc(C3CCN(C(=O)Cc4ccsc4)CC3)no2)cn1 | -29.5
32 | Clc1ccccc1CN1CCCC(c2nnc(-c3cnccn3)o2)C1 (stereo not drawn) | -10.3
33 | O=C(NCCN1CCOCC1)Nc1cnc2cc(Cl)ccc2c1O | -24
34 | COc1ccc(CN(C)[C@@H]2CN(C(=O)c3cnn(C)c3)C[C@H]2O)cc1 | -21.9
35 | CNc1cncc(C2CCCN2C(=O)c2ccc3nc(C)[nH]c3c2)n1 (stereo not drawn) | -8.94
36 | O=C(N[C@@H]1CN(Cc2ccc(F)c(F)c2)C[C@H]1O)c1cscn1 | -3.78
37 | CCC(C(=O)NCc1ccn(-c2ccc(F)cc2)n1)N1CCCC1=O (stereo not drawn) | -5.63
38 | Cn1c(N)nnc1SC1CCCN(c2ccccc2)C1=O (stereo not drawn) | 0.296
39 | CC(C)c1nc(NS(=O)(=O)c2ccccc2Cl)no1 | 10
40 | COc1c(C2CCCN2C(=O)c2ccc(C(N)=O)s2)c(C)nn1C (stereo not drawn) | 0.00973
41 | Cc1ccc(CN(C(=O)NC2CCS(=O)(=O)C2)C2CC2)o1 (stereo not drawn) | -155
42 | O=C(NC1CCN(Cc2ccc(F)cc2)CC1)c1ccc2c(c1)CCC2 | 2.55
43 | CC(NC(=O)Nc1cnn(CC(N)=O)c1)c1ccc(Cl)s1 (stereo not drawn) | 11.5
44 | CCOc1cc(NC(=O)N2CCOC3(CCC3)C2)ccc1C | -0.535

Row | Structure (SMILES) | cytotoxicity at 10 µM [%]
45 | COC1CCN(CC(=O)NCc2ccc(OCC(N)=O)cc2)CC1 | -0.094
46 | O=C(CNC1(c2ccc(Cl)cc2)CCOCC1)NC1CCCC1 | 2.32
47 | Cc1nc(CN(C)Cc2cc3c(cc2OC(F)F)OCO3)cs1 | 8.68
48 | CCCn1nc2c(cc1=O)CN(Cc1c(C)noc1C)CC2 | -5.03
49 | CCCC(NC(=O)c1ccc(OC)cc1C)c1nnn[nH]1 (stereo not drawn) | 2.06
50 | Cc1ccc(C)c(NC(=O)Cc2c(C)nc3c(c2C)c(=O)[nH]n3C)c1 | 15.4
51 | O=C(Nc1cccnc1)Nc1cccc(CN2CCC(O)CC2)c1 | -4.06
52 | O=C(NCc1ccncc1)N(Cc1ccc(F)cc1F)C1CC1 | 3.9
53 | CCc1noc(C(C)N2CCN(CC(=O)N3CCOCC3)CC2)n1 (stereo not drawn) | 6.01
54 | CNC(=O)c1cccc(CCNc2ccccn2)c1 | 1.68
55 | CC1CCN(CC2CCN(C(=O)c3c[nH]c4ncccc34)CC2)CC1 | 10
56 | CCNC(=O)CNC(=O)c1ccn(S(=O)(=O)c2ccc(C)cc2)c1 | -5.73
57 | CC(NCC1CCS(=O)(=O)CC1)c1cccc(OC(F)F)c1 (stereo not drawn) | -5.16
58 | CCn1nc2c(cc1=O)CN(CCOc1ccccc1C#N)CC2 | 19.2
59 | O=S(=O)(NCCc1nnc2ccccn12)c1cccnc1 | 1.9
60 | COc1cc(C(=O)NCCc2cccc(C)c2)on1 | 0.572
61 | CCn1c(CN(C)CC(=O)N(C)C)nc2c(F)cccc21 | -4.36
62 | Cc1nnc(SCCC(=O)N(C)Cc2ccc(Cl)s2)[nH]1 | 14.4
63 | CN(Cc1cc(F)ccc1C#N)CC(C)(CO)CO | -10.4
64 | CC(C)C(NC(=O)c1ccc(Cl)cc1Cl)C(=O)Nc1ccn(C)n1 (stereo not drawn) | 1.5
65 | N#Cc1cc(F)c(NCCCOCC2CCOC2)c(F)c1 (stereo not drawn) | 6.43
66 | COCC(NC(=O)NCc1sccc1C)c1ccco1 (stereo not drawn) | -3.25

Row | Structure (SMILES) | cytotoxicity at 10 µM [%]
67 | c1cnn(CCNCc2csc(-c3ccc4c(c3)OCO4)n2)c1 | 4.12
68 | O=C(CCc1ccsc1)NCC1CCN(c2ccccc2)C1 (stereo not drawn) | 21.1
69 | Cc1occc1C(=O)N1CCN2C[C@H](Oc3cccnc3)C[C@H]2C1 | -4.15
70 | CCOc1ccccc1CC(=O)N1C[C@@H](C(=O)O)[C@H](C2CC2)C1 | 1.12
71 | CC(C)CN1C[C@@H](C(=O)O)C[C@@H](C(=O)NCc2ccncc2)C1 | -147
72 | Cc1nc(N(C)C)ncc1C(=O)N[C@H]1Cc2ccccc2[C@@H]1N | 1.81
73 | CC1CCN(S(=O)(=O)N2CCc3c(c(C(=O)O)nn3CC3CC3)C2)CC1 | -0.65
74 | Cc1cnn(CCC(=O)N2CCN(C(=O)C3CC3)[C@@H]3CS(=O)(=O)C[C@@H]32)c1 | 0.168
75 | CCn1c(CN(C)C)nnc1C1CCN(Cc2ccncc2)CC1 | 8.18
76 | COC(=O)[C@@H]1CCCN1C(=O)c1cn(CCCc2ccccc2)nn1 | 3.15
77 | CCc1cnc(N)nc1N(C)CCc1cnn(C)c1 | 55.9
78 | Cc1ccc(N2CCN(C(=O)CCc3n[nH]c(C)n3)CC2=O)cc1 | -4.06
79 | COc1ccc(C[C@@H]2CC[C@H](CN(C)C3CCN(C)CC3)O2)cc1 | -7.25
80 | O=C(NCCc1csc(-c2ccncc2)n1)C1CC(=O)N(C2CC2)C1 (stereo not drawn) | -8.44
81 | CN(CC1(O)CCCN(CCC2CCCCC2)C1=O)C1CCOCC1 (stereo not drawn) | 12.7
82 | COc1cccc(-n2nnc(C(=O)N3CCCCCC3)c2C)c1 | -9.71
83 | NC(=O)c1cccc(CN2CCc3c(ncn3C3CC3)C2)c1 | -4.6
84 | CCN(CC)CC(=O)N1CCN(c2nc(C)cc(OC)n2)CC1 | -10.4
85 | NC(=O)Cn1cc(NC(=O)N2CCCCCC2)cn1 | -11.8
86 | CS(=O)(=O)Cc1ccc(CNC(=O)N2CCC(C(N)=O)C2)cc1 (stereo not drawn) | -6.43
87 | OC(COCc1cccs1)CN1CCc2c(ncn2C2CC2)C1 (stereo not drawn) | -4.29
88 | Cc1cnn(CC2CCCN2CCCS(=O)(=O)N(C)C)c1 (stereo not drawn) | -7.45

Row | Structure (SMILES) | cytotoxicity at 10 µM [%]
89 | Cc1cc(OCC(=O)N2CCCC2c2noc(C)n2)no1 (stereo not drawn) | -11.1
90 | CCn1cnnc1CNC(=O)c1cc(Cl)ccc1I | -5.98
91 | Cc1cnc(CN(C)C2CCN(CCc3cnn(C)c3)C2)o1 (stereo not drawn) | 5.44
92 | COC(CNC(=O)N1CCC(n2cncn2)CC1)c1ccccc1 (stereo not drawn) | 4.33
93 | CCc1nc(CN(C)C2CCN(Cc3ccc(C#N)cc3F)C2)no1 (stereo not drawn) | -7.12
94 | Cn1cc(CN2CC[C@H]3CO[C@H](CNc4ncccn4)[C@H]3C2)cn1 | -15.6
95 | O=C(NCc1cccs1)[C@]12COC[C@H]1CN(c1ncccn1)C2 | 11.6
96 | CC(=O)NC1CCN(c2ccnc(C3CCNCC3)c2)CC1 | -6.15
97 | CS(=O)(=O)N1Cc2nccn2CC(CNC(=O)c2cccnc2)C1 (stereo not drawn) | -143
98 | O=S(=O)(c1cccs1)N1CC[C@H]2[C@H]1CCN2CC1CC1 | 2.94
99 | Cc1cccc(COC[C@H]2CC[C@H]3[C@H](CCN3C(=O)CC3CC3)O2)n1 | -4.66
100 | CN(Cc1cccnc1)C[C@@H]1OC[C@H]2CN(Cc3ccoc3)CC[C@H]21 | -137
101 | Cc1ccc(N2C[C@@H]3CN(Cc4ccoc4)CCO[C@@H]3C2)nn1 | -12.8
102 | CS(=O)(=O)NC[C@H]1OC[C@H]2CN(CCc3ccccc3)CC[C@H]21 | -3.53
103 | CCN1CCCC12CCCN(c1ncccn1)C2 (stereo not drawn) | 0.113
104 | CC(C)N1CCc2c(c(COc3cncnc3)nn2CC2CC2)C1 | 1.7
105 | CC(C)N(C)Cc1n[nH]c2c1CCN(C(=O)c1ccc[nH]1)C2 | -133
106 | CC(C)(N)CNS(=O)(=O)Cc1cccc2cccnc12 | 14.5
107 | O=C(c1cc[nH]n1)N1CCC2(CC1)CC(Oc1cccnc1)CO2 (stereo not drawn) | 6.7
108 | Cc1cccc(S(=O)(=O)N2C[C@@H]3C[C@H](C(=O)NCC4CC4)[C@H](C2)O3)c1 | -2.35
